Reference: ChEMBL document CHEMBL1268915, “Optimization of a series of dipeptides with a P3 threonine residue as non-covalent inhibitors of the chymotrypsin-like activity of the human 20S proteasome” (Bioorg Med Chem Lett, 2010)
Activity calls are given as the source filed them. The calls are words filed in the database; no cut-off is given here.

Legend:
[1] = Binding affinity to chymotrypsin-like activity of 20S proteasome
[2] = (§1) Inhibition of TNF-alpha-induced NF-kappaB activation in human HEK293 cells after 3 hrs by luciferase reporter gene assay; type: cell-based; details: HEK293, 3 h
Summary of the method: (§2)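 NF-κB-luciferase reporter in HEK293 cells (10,000 per well). Cells were pre-incubated with compound for 1 h, then stimulated with 10 ng/ml TNF-α for 3 h with compound still present. IC50 and percentage inhibition were reported as means of at least three independent experiments.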

HEK293 = assay: as §1; type: cell-based; design: concentration or dose not given beside the values; details: dose or concentration not given here; summary of the method: as §2
[3] = Cytotoxicity against human Calu6 cells assessed as cellular ATP level after 72 hrs by luminescence-based ATPlite assay; type: cell-based, Calu-6; details: read-out: LC50
Summary of the method: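 Calu6 cells, 2000 per well, incubated with compound for 72 h. Viability read as cellular ATP by luminescence (ATPlite). Values are means of at least three independent experiments.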

[4] = Inhibition of chymotrypsin-like activity of human 20s proteasome beta-1 subunit in human erythrocyte assessed as hydrolysis of Ac-WLA-AMC fluorogenic substrate
[5] = Inhibition of chymotrypsin-like activity of human 20s proteasome beta2 subunit in human erythrocyte assessed as hydrolysis of Ac-WLA-AMC fluorogenic substrate
[6] = molecular target: Cathepsin B (Homo sapiens) (UniProt P07858); assay: Inhibition of human cathepsin B at 100uM
[7] = molecular target: Procathepsin L (Homo sapiens) (UniProt P07711); assay: Inhibition of human cathepsin L at 100uM
[8] = molecular target: T1, Coagulation factor XII (Homo sapiens) (UniProt P00748); assay: Inhibition of human coagulation factor beta 12a at 100 uM
T1 sequence (whole entry): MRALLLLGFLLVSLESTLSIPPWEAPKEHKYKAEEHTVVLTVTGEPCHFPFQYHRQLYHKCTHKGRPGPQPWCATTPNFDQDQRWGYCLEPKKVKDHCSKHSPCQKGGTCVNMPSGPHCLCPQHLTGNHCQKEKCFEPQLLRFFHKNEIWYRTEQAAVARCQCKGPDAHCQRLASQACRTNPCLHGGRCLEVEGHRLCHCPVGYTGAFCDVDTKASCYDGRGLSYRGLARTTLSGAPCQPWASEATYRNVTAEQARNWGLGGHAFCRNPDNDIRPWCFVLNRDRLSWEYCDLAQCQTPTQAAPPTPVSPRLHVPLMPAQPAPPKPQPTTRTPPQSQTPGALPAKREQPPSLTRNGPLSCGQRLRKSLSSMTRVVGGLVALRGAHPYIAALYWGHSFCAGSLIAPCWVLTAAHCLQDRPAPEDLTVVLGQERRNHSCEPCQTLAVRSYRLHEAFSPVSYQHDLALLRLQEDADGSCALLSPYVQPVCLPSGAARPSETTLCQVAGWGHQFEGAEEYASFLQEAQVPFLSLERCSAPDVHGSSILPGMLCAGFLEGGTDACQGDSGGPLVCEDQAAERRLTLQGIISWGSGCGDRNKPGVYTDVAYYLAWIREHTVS

Homo sapiens [9] = organism: Homo sapiens; assay: Inhibition of human chymotrypsin at 100 uM
Homo sapiens [10] = organism: Homo sapiens; assay: Inhibition of human elastase at 100 uM
[11] = molecular target: Plasminogen (Homo sapiens) (UniProt P00747); assay: Inhibition of human plasmin at 100 uM
[12] = molecular target: Prothrombin (Homo sapiens) (UniProt P00734); assay: Inhibition of human thrombin at 100 uM
[13] = molecular target: Tissue-type plasminogen activator (Homo sapiens) (UniProt P00750); assay: Inhibition of tissue plasminogen activator at 100 uM
Trypsin (Homo sapiens) = Trypsin (Homo sapiens) (UniProt P07477+P07478+P35030); assay: Inhibition of human trypsin at 100 uM; type: protein assay
[14] = molecular target: T2, Calpain-1 catalytic subunit (Homo sapiens) (UniProt P07384); assay: Inhibition of human calpain 1 at 100 uM
T2 sequence (whole entry): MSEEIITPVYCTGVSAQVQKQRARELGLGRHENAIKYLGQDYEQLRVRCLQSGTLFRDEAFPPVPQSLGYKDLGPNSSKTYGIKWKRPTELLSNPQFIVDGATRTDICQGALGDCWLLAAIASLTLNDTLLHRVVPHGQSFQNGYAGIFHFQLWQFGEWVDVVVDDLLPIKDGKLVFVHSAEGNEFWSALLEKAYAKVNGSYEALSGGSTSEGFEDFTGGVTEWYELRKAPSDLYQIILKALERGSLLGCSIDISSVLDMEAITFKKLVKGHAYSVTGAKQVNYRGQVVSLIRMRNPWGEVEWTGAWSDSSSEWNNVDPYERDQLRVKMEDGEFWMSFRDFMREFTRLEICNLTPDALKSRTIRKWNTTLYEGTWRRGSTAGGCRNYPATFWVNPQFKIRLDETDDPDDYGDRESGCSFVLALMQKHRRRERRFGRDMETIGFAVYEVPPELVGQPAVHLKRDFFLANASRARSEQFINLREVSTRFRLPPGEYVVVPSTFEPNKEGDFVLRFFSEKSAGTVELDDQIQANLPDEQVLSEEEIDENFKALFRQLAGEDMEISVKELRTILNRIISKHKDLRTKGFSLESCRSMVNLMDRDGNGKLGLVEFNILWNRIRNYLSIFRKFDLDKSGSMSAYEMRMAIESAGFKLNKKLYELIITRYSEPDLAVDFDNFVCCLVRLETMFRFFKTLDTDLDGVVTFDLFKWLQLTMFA

[15] = Inhibition of chymotrypsin-like activity of human 20s proteasome beta5 subunit in human erythrocyte assessed as hydrolysis of Ac-WLA-AMC fluorogenic substrate

Sequence of Procathepsin L (Homo sapiens) (P07711 114-333 limits assumed): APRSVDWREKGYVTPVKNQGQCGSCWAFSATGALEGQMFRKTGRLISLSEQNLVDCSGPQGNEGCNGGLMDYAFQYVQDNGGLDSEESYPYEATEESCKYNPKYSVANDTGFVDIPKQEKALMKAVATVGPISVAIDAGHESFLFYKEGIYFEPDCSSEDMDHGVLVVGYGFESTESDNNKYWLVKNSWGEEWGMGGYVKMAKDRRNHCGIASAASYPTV
Sequence of Plasminogen (Homo sapiens) (P00747 97-580 limits assumed): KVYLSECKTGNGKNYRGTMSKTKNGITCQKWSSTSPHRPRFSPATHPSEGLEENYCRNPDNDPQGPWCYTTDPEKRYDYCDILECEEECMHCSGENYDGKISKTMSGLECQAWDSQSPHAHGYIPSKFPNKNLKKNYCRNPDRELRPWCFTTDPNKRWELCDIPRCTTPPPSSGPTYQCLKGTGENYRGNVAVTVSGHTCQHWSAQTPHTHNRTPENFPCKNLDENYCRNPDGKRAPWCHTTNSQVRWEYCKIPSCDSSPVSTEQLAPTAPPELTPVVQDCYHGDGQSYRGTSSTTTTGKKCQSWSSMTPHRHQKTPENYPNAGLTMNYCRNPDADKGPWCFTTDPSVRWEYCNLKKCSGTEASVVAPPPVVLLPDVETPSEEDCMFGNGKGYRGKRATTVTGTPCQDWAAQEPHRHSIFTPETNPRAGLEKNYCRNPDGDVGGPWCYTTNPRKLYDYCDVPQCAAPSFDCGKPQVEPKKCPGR
Sequence of Plasminogen (Homo sapiens) (P00747 581-810 limits assumed): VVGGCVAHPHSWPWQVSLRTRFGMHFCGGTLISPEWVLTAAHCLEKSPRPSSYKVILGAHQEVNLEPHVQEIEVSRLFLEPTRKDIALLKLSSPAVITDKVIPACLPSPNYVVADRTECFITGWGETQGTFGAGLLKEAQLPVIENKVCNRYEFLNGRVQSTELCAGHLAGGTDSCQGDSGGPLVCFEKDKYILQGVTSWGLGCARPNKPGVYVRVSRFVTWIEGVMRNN
Sequence of Tissue-type plasminogen activator (Homo sapiens) (P00750 36-562 limits assumed): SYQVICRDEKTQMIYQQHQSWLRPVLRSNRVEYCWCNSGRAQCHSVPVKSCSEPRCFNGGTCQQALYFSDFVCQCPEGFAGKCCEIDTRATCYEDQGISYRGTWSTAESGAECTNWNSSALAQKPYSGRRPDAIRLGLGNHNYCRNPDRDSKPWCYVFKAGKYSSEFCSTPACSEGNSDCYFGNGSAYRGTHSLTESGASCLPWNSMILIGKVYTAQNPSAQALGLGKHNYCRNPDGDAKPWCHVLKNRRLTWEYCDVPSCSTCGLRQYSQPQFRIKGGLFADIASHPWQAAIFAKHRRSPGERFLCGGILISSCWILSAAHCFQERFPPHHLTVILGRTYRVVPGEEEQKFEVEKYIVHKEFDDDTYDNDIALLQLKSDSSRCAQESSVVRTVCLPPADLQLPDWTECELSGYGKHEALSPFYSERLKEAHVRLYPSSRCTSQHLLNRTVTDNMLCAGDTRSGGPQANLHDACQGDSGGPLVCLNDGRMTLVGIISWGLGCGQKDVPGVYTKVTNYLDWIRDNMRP

Row | SMILES | Ki [1] [nM] | IC50 [2] [nM] | inhibition (HEK293) [%] | CC50 at 72 h [3] [nM] | IC50 [4] [nM] | IC50 [5] [nM] | inhibition [6] | inhibition [7] | inhibition [8] | inhibition (Homo sapiens [9]) | inhibition (Homo sapiens [10]) | inhibition [11] | inhibition [12] | inhibition [13] | inhibition (Trypsin (Homo sapiens)) | inhibition [14] | IC50 [15] [nM]
1 | CC(C)C[C@H](NC(=O)[C@H](Cc1ccccc1)NC(=O)c1cnccn1)B(O)O [BORTEZOMIB] | 0.55 | 10 | 100 | 6.1 | > 20000 | > 20000 | Active | Active | Active | Active | Active | Active | Active | Active | Active | Active | 
2 | COC[C@H](NC(=O)Cc1cccc(Oc2ccccc2)c1)C(=O)N[C@@H](CCc1ccccc1)C(=O)NCc1ccc(C)cc1 |  | 6100 | 40 | > 25000 | > 20000 | > 20000 | Active | Active | Active | Active | Active | Active | Active | Active | Active | Active | 550
